Measurements taken from ChEMBL document CHEMBL2203171, “The use of small molecule probes to study spatially separated stimulus-induced signaling pathways” (Bioorg Med Chem Lett, 2012).
The source made the active and inactive calls. No cut-off for these calls is given here.

Tests used:
Type in all cases: cell-based
[1] = biological target: T1, Toll-like receptor 3 (Mus musculus) (UniProt Q99MB1); test: Inhibition of TRIF recruitment to TLR3 in C57BL/6 mouse BMDM cells assessed as inhibition of pI:pC-induced p38 MAPK activity up to 90 mins
T1 sequence (whole entry): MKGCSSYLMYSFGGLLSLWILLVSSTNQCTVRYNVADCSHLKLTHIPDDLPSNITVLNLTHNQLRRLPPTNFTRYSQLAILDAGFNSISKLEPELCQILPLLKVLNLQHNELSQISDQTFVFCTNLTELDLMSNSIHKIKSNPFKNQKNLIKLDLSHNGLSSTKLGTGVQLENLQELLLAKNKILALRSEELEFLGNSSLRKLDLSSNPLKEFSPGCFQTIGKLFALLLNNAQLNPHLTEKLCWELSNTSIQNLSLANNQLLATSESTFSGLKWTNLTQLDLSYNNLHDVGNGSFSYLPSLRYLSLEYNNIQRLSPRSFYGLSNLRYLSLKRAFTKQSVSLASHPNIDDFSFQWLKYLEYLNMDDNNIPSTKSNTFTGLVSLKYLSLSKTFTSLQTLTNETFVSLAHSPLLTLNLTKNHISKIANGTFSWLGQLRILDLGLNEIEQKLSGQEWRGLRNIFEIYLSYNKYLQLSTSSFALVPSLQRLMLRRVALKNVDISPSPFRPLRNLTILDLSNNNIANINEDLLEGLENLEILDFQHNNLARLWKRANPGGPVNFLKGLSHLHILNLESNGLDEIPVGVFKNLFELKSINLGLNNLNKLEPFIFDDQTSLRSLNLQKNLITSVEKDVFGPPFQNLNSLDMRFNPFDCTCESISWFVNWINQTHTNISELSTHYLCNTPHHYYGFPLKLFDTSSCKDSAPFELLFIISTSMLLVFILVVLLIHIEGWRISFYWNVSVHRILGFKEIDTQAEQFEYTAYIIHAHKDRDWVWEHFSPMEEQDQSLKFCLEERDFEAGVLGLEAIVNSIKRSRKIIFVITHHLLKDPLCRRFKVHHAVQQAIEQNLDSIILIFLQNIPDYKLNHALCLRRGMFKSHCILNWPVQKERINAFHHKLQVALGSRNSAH
Procedure, shortened: (§1)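 Bone marrow macrophages from C57BL/6 mice, grown in 70% growth medium (DMEM, 10% FBS) plus 30% L929-conditioned medium and given fresh medium 12-14 h before stimulation. Stimuli: IL-1 40 ng/ml, HKSA ~10^8 cfu/ml, pI:pC 50 μg/ml or CpG 10 μg/ml, ± compound at 10 μM (final) added from a 200x DMSO stock. IκBα and p38 profiled by immunoblot. Three independent experiments, quantitated and normalized.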

[2] = biological target: T2, Toll-like receptor 9 (Mus musculus) (UniProt Q9EQU3); test: Inhibition of MyD88 recruitment to TLR9 in C57BL/6 mouse BMDM cells assessed as inhibition of CpG-induced IkappaBalpha phosphorylation up to 90 mins by Western blot analysis; procedure, shortened: as §1
T2 sequence (whole entry): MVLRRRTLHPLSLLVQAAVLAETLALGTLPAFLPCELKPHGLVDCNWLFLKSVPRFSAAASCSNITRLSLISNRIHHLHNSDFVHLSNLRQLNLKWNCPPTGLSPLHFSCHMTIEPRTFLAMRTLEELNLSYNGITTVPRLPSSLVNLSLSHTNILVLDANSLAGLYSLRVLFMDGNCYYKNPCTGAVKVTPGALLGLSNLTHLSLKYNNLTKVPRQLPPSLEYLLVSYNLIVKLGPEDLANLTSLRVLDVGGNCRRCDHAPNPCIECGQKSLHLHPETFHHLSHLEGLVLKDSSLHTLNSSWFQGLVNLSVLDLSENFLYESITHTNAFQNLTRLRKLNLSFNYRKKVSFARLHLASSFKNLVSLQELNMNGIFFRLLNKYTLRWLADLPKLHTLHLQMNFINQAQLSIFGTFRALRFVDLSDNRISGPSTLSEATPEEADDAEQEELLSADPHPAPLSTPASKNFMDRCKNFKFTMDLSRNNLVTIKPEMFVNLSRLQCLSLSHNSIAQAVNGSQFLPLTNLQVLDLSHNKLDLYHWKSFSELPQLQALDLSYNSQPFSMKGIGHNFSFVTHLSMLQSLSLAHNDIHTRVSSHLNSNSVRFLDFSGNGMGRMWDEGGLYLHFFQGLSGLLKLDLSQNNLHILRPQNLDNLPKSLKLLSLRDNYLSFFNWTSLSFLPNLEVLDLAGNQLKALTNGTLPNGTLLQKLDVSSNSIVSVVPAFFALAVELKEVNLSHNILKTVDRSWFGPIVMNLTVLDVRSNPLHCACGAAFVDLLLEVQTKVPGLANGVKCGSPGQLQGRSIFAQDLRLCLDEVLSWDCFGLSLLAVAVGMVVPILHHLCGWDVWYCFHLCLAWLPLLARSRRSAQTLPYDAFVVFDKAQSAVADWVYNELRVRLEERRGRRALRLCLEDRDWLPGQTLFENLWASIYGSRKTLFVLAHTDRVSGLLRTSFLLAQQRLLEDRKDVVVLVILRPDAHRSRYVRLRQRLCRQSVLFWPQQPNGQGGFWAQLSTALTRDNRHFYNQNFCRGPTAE

[3] = biological target: Toll-like receptor 2 (Mus musculus) (UniProt Q9QUN7); test: Inhibition of MyD88 recruitment to TLR2 in C57BL/6 mouse BMDM cells assessed as inhibition of HKSA-induced IkappaBalpha degradation up to 90 mins by Western blot analysis; procedure, shortened: as §1
Chain of Toll-like receptor 2 (Mus musculus) (Q9QUN7 whole entry): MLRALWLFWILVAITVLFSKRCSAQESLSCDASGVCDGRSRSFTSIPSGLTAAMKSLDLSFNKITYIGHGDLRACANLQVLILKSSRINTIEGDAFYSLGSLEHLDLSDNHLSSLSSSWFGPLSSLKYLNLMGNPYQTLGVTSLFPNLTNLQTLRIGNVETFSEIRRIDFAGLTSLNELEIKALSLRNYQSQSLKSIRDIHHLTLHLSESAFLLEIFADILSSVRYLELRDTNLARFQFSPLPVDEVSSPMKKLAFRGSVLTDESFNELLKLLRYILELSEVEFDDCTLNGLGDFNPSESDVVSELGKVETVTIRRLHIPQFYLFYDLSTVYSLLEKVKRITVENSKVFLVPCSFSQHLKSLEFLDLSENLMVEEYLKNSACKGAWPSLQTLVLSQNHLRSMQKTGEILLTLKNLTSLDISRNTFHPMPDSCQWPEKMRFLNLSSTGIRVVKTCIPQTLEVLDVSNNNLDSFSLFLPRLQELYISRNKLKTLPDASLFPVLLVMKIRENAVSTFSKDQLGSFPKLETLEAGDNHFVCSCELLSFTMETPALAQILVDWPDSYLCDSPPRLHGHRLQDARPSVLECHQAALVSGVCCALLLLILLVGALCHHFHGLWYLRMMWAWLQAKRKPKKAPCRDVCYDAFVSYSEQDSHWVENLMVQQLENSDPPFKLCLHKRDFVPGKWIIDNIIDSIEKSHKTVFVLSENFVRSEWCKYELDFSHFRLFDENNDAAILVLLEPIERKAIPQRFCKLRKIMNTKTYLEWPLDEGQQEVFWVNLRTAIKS

inhibition [1] | inhibition [2] | inhibition [3] | Structure (SMILES)
inactive | Active | Active | O=C(CCCCCN1C(=O)C=CC1=O)Oc1ccc2cc(C(C(=O)NCc3ccccc3)N(C(=O)Cc3ccc4c(c3)OCO4)C3CC3)ccc2c1 (configuration not stated)
– | Active | Active | O=C(CCCCCCCC(=O)ON1C(=O)CCC1=O)Oc1ccc2cc(C(C(=O)NCc3ccccc3)N(C(=O)Cc3ccc4c(c3)OCO4)C3CC3)ccc2c1 (configuration not stated)
– | Active | Active | O=C(CCCCCN1C(=O)CCC1=O)Oc1ccc2cc(C(C(=O)NCc3ccccc3)N(C(=O)Cc3ccc4c(c3)OCO4)C3CC3)ccc2c1 (configuration not stated)
